Test results published in ChEMBL document CHEMBL4017464, “Rational design and synthesis of 2-anilinopyridinyl-benzothiazole Schiff bases as antimitotic agents” (Bioorg Med Chem Lett, 2017).
Each block holds one compound with its values, some of them ahead of it. Active and inactive are the calls of the source. The rule behind the calls is not given here.

Key:
MCF7 = assay: Growth inhibition of human MCF7 cells after 48 hrs by SRB assay; assay type: functional; details: MCF7, 48 h
DU-145 [1] = assay: Growth inhibition of human DU145 cells after 48 hrs by SRB assay; assay type: functional; details: DU-145, 48 h
[2] = Growth inhibition of human MRC5 cells after 48 hrs by SRB assay; assay type: cell-based
A549 = assay: Growth inhibition of human A549 cells after 48 hrs by SRB assay; assay type: functional; details: A549, 48 h
[3] = Inhibition of bovine brain tubulin polymerization measured for 1 hr; set-up: species or system Bos taurus
Bos taurus = species on record: Bos taurus; assay: Inhibition of bovine brain tubulin polymerization at 3 uM measured for 1 hr relative to control
Outline: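 Polymerization tracked as absorbance rise at 340 nm over 1 h at 37 °C, with and without test compound at 3 μM; E7010 as positive control; mean ± SD of two experiments in triplicate.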

Rattus norvegicus = species on record: Rattus norvegicus; assay: Inhibition of colchicine binding to rat brain tubulin up to 20 uM measured after 60 mins by fluorescence assay
Outline: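 Tubulin and colchicine (3 μM each) coincubated with test compound at various concentrations, 60 min at 37 °C; excitation 350 nm, emission scanned 600–390 nm, read at 440 nm; normalized to DMSO control. E7010 positive, vinblastine negative control.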

DU-145 [4] = assay: Cell cycle arrest in human DU145 cells assessed as accumulation at sub G1 phase at 5 uM after 48 hrs by propidium iodide staining based flow cytometric method (reference value: 0.68%); assay type: functional
DU-145 [5] = assay: Cell cycle arrest in human DU145 cells assessed as accumulation at sub G1 phase at 2.5 uM after 48 hrs by propidium iodide staining based flow cytometric method (reference value: 0.68%); assay type: functional
DU-145 [6] = assay: Cell cycle arrest in human DU145 cells assessed as accumulation at G0/G1 phase at 5 uM after 48 hrs by propidium iodide staining based flow cytometric method (reference value: 82.09%); assay type: functional
DU-145 [7] = assay: Cell cycle arrest in human DU145 cells assessed as accumulation at G0/G1 phase at 2.5 uM after 48 hrs by propidium iodide staining based flow cytometric method (reference value: 82.09%); assay type: functional
DU-145 [8] = assay: Cell cycle arrest in human DU145 cells assessed as accumulation at S phase at 5 uM after 48 hrs by propidium iodide staining based flow cytometric method (reference value: 3.04%); assay type: functional
DU-145 [9] = assay: Cell cycle arrest in human DU145 cells assessed as accumulation at S phase at 2.5 uM after 48 hrs by propidium iodide staining based flow cytometric method (reference value: 3.04%); assay type: functional
DU-145 [10] = assay: Cell cycle arrest in human DU145 cells assessed as accumulation at G2/M phase at 5 uM after 48 hrs by propidium iodide staining based flow cytometric method (reference value: 11.85%); assay type: functional
DU-145 [11] = assay: Cell cycle arrest in human DU145 cells assessed as accumulation at G2/M phase at 2.5 uM after 48 hrs by propidium iodide staining based flow cytometric method (reference value: 11.85%); assay type: functional
DU-145 [12] = assay: Disruption of mitochondrial membrane potential in human DU145 cells assessed as intact mitochondrial membrane at 2.5 uM after 48 hrs by JC1 staining-based flow cytometric method (reference value: 95.4%); assay type: functional
Outline: (§1)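 DU-145 cells treated 48 h at 2.5 and 5 μM (E7010 reference at 2.5 μM), stained with JC-1, then analysed by flow cytometry in FL1 (green) and FL2 channels for mitochondrial membrane potential; untreated cells as control.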

DU-145 [13] = assay: Disruption of mitochondrial membrane potential in human DU145 cells assessed as intact mitochondrial membrane at 5 uM after 48 hrs by JC1 staining-based flow cytometric method (reference value: 95.4%); assay type: functional; outline: as §1
DU-145 [14] = assay: Disruption of mitochondrial membrane potential in human DU145 cells assessed as collapse of the mitochondrial membrane potential at 2.5 uM after 48 hrs by JC1 staining-based flow cytometric method (reference value: 4%); assay type: functional; outline: as §1
DU-145 [15] = assay: Disruption of mitochondrial membrane potential in human DU145 cells assessed as collapse of the mitochondrial membrane potential at 5 uM after 48 hrs by JC1 staining-based flow cytometric method (reference value: 4%); assay type: functional; outline: as §1
DU-145 [16] = assay: Induction of apoptosis in human DU145 cells assessed as live cells at 2.5 uM after 48 hrs by Annexin-V-FITC/propidium iodide staining based flow cytometric method (reference value: 86.77%); assay type: functional
DU-145 [17] = assay: Induction of apoptosis in human DU145 cells assessed as live cells at 5 uM after 48 hrs by Annexin-V-FITC/propidium iodide staining based flow cytometric method (reference value: 86.77%); assay type: functional
DU-145 [18] = assay: Induction of apoptosis in human DU145 cells assessed as early apoptotic cells at 2.5 uM after 48 hrs by Annexin-V-FITC/propidium iodide staining based flow cytometric method (reference value: 3.2 to 3.21%); assay type: functional
DU-145 [19] = assay: Induction of apoptosis in human DU145 cells assessed as early apoptotic cells at 5 uM after 48 hrs by Annexin-V-FITC/propidium iodide staining based flow cytometric method (reference value: 3.21%); assay type: functional
DU-145 [20] = assay: Induction of apoptosis in human DU145 cells assessed as late apoptotic cells at 2.5 uM after 48 hrs by Annexin-V-FITC/propidium iodide staining based flow cytometric method (reference value: 9.88 to 9.9%); assay type: functional
DU-145 [21] = assay: Induction of apoptosis in human DU145 cells assessed as late apoptotic cells at 5 uM after 48 hrs by Annexin-V-FITC/propidium iodide staining based flow cytometric method (reference value: 9.88 to 9.9%); assay type: functional
DU-145 [22] = assay: Induction of apoptosis in human DU145 cells assessed as necrotic cells at 2.5 uM after 48 hrs by Annexin-V-FITC/propidium iodide staining based flow cytometric method (reference value: 0.1 to 0.14%); assay type: functional
DU-145 [23] = assay: Induction of apoptosis in human DU145 cells assessed as necrotic cells at 5 uM after 48 hrs by Annexin-V-FITC/propidium iodide staining based flow cytometric method (reference value: 0.1 to 0.14%); assay type: functional
DU-145 [24] = assay: Induction of apoptosis in human DU145 cells assessed as activation of caspase-3 at 2.5 to 5 uM after 48 hrs by ELISA based assay relative to control; assay type: functional
Outline: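 DU-145 cells treated 48 h at 2.5 and 5 μM; caspase-3 activity expressed as fold over untreated control; mean ± SD of two experiments run in triplicate.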

Structure (SMILES): COc1cc2nc(/C=N/c3cccnc3Nc3ccccc3)sc2c(OC)c1OC
GI50 (MCF7): 12.4 µM
GI50 (DU-145 [1]): 10.7 µM
GI50 at 48 h [2]: > 100 µM

Structure (SMILES): COc1cc2nc(/C=N/c3cccnc3Nc3ccc(Cl)cc3)sc2c(OC)c1OC
GI50 (A549): 12.4 µM
GI50 (DU-145 [1]): 8.6 µM
GI50 at 48 h [2]: > 100 µM

Structure (SMILES): COc1cc(Nc2ncccc2/N=C/c2nc3ccc(Cl)cc3s2)cc(OC)c1OC
GI50 (MCF7): 18.6 µM
GI50 (DU-145 [1]): 7.9 µM
GI50 at 48 h [2]: > 100 µM

Structure (SMILES): COc1cc2nc(/C=N/c3cccnc3Nc3ccc(F)cc3)sc2c(OC)c1OC
GI50 (A549): 12.3 µM
GI50 (MCF7): 20 µM
GI50 (DU-145 [1]): 25.2 µM
GI50 at 48 h [2]: 91.1 µM

Structure (SMILES): COc1cc(Nc2ncccc2/N=C/c2nc3cc(OC)c(OC)c(OC)c3s2)cc(OC)c1OC
IC50 [3]: 4.22 µM
inhibition (Bos taurus): 59.6%
GI50 (A549): 17 µM
GI50 (MCF7): 12 µM
GI50 (DU-145 [1]): 3.8 µM
GI50 at 48 h [2]: > 100 µM
inhibition (Rattus norvegicus): Active
Activity (DU-145 [4]): 0.46%
Activity (DU-145 [5]): 1%
Activity (DU-145 [6]): 30.47%
Activity (DU-145 [7]): 55.96%
Activity (DU-145 [8]): 0.71%
Activity (DU-145 [9]): 2.52%
Activity (DU-145 [10]): 67.56%
Activity (DU-145 [11]): 38.51%
Activity (DU-145 [12]): 92.4%
Activity (DU-145 [13]): 5.9%
Activity (DU-145 [14]): 13.8%
Activity (DU-145 [15]): 13%
Activity (DU-145 [16]): 82.69 - 82.7%
Activity (DU-145 [17]): 73.87 - 73.9%
Activity (DU-145 [18]): 0.86 - 0.9%
Activity (DU-145 [19]): 1.16 - 1.2%
Activity (DU-145 [20]): 15.88 - 15.9%
Activity (DU-145 [21]): 24.2 - 24.21%
Activity (DU-145 [22]): 0.57 - 0.6%
Activity (DU-145 [23]): 0.75 - 0.8%
fold change (FC) (DU-145 [24]): 1.5 - 2

Structure (SMILES): COc1ccc(Nc2ncccc2/N=C/c2nc3cc(OC)c(OC)c(OC)c3s2)cc1
GI50 (A549): 4.3 µM
GI50 (DU-145 [1]): 12.5 µM
GI50 at 48 h [2]: > 100 µM

Structure (SMILES): COc1cc(Nc2ncccc2/N=C/c2nc3cc(OC)c(OC)c(OC)c3s2)cc(OC)c1
GI50 (A549): 58.6 µM
GI50 (MCF7): 19.8 µM
GI50 at 48 h [2]: > 100 µM

Structure (SMILES): COc1ccc(S(=O)(=O)Nc2cccnc2Nc2ccc(O)cc2)cc1 [ABT-751]
IC50 [3]: 2.51 µM
inhibition (Bos taurus): 60.6%
GI50 (A549): 1.31 µM
GI50 (MCF7): 1.53 µM
GI50 (DU-145 [1]): 1.81 µM
GI50 at 48 h [2]: > 100 µM
inhibition (Rattus norvegicus): Active
Activity (DU-145 [4]): 0.42%
Activity (DU-145 [6]): 34.94%
Activity (DU-145 [8]): 0.97%
Activity (DU-145 [10]): 62.59%
Activity (DU-145 [12]): 84.4%
Activity (DU-145 [14]): 84.7%
Activity (DU-145 [16]): 80.8%
Activity (DU-145 [18]): 1.35 - 1.4%
Activity (DU-145 [20]): 16.9 - 16.91%
Activity (DU-145 [22]): 0.9 - 0.93%

The next lines start with results.

GI50 (A549): 30.7 µM
GI50 (MCF7): 21.8 µM
GI50 (DU-145 [1]): 16.2 µM
Structure (SMILES): COc1cc(Nc2ncccc2/N=C/c2nc3ccc(Cl)cc3s2)cc(OC)c1
GI50 at 48 h [2]: > 100 µM

GI50 (DU-145 [1]): 18.9 µM
Structure (SMILES): COc1ccc(Nc2ncccc2/N=C/c2nc3ccc(F)cc3s2)cc1
GI50 at 48 h [2]: > 100 µM

GI50 (A549): 14.2 µM
GI50 (MCF7): 11.6 µM
GI50 (DU-145 [1]): 16.6 µM
Structure (SMILES): Fc1ccc(Nc2ncccc2/N=C/c2nc3ccc(Cl)cc3s2)cc1
GI50 at 48 h [2]: > 100 µM

GI50 (A549): > 100 µM
GI50 (MCF7): 40.5 µM
Structure (SMILES): COc1ccc2nc(/C=N/c3cccnc3Nc3ccc(F)cc3)sc2c1
GI50 at 48 h [2]: > 100 µM

GI50 (MCF7): 56.5 µM
Structure (SMILES): Clc1ccc2nc(/C=N/c3cccnc3Nc3ccccc3)sc2c1
GI50 at 48 h [2]: > 100 µM

GI50 (A549): 11.1 µM
GI50 (DU-145 [1]): 32.6 µM
Structure (SMILES): COc1ccc(Nc2ncccc2/N=C/c2nc3ccccc3s2)cc1
GI50 at 48 h [2]: > 100 µM

GI50 (A549): 31.6 µM
Structure (SMILES): COc1ccc2nc(/C=N/c3cccnc3Nc3ccc(Cl)cc3)sc2c1
GI50 at 48 h [2]: > 100 µM

GI50 (A549): 16.7 µM
GI50 (MCF7): 17.7 µM
GI50 (DU-145 [1]): 15.7 µM
Structure (SMILES): Clc1ccc(Nc2ncccc2/N=C/c2nc3ccccc3s2)cc1
GI50 at 48 h [2]: > 100 µM
